Assay [1] concerns Bacteria. Description: Inhibition of 15N-Labeled beta lactamase TEM-1 (unknown origin) over expressed in Escherichia coli BL21(DE3) cells assessed as residual activity at 1 mM by CENTA relative to control. The method in brief: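 TEM-1 (116 nM) screened with inhibitor at 1 mM, hydrolysis of chromogenic CENTA at 300 μM (~8× Km of 36 μM) followed. Activity expressed relative to positive control lacking inhibitor, mean ± standard deviation of at least three replicates. Enzyme purity >83% by SDS-PAGE.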

Assay [2] is described as follows: Competitive inhibition of 15N-Labeled beta lactamase TEM-1 (unknown origin) over expressed in Escherichia coli BL21(DE3) cells by CENTA. Details: species or system Bacteria.
Assay [3] in a line: Uncompetitive inhibition of 15N-Labeled beta lactamase TEM-1 (unknown origin) over expressed in Escherichia coli BL21(DE3) cells by CENTA. Details: species or system Bacteria.
The nature of assay [4]: Inhibition of 15N-Labeled beta lactamase TEM-1 (unknown origin) over expressed in Escherichia coli BL21(DE3) cells by CENTA. More on the design: species or system Bacteria. An outline of the steps:
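IC50 against TEM-1 from CENTA (300 μM) hydrolysis using two-fold inhibitor dilutions; value derived by fitting a dose-response curve. Enzyme purity >83% by SDS-PAGE.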

Assay [5] can be described thus: Noncompetitive inhibition of 15N-Labeled beta lactamase TEM-1 (unknown origin) over expressed in Escherichia coli BL21(DE3) cells by CENTA. More on the design: species or system Bacteria.
Assay [6] is described as follows: Inhibition of 15N-Labeled beta lactamase TEM-1 G1u104Lys/Gly238Ser double mutant (unknown origin) over expressed in Escherichia coli BL21(DE3) cells by CENTA. More on the design: species or system Bacteria. An outline of the steps: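 TEM-15 from E. coli expression, purified to >83% by SDS-PAGE. Hydrolysis of the chromogenic substrate CENTA (300 μM) monitored across two-fold inhibitor dilutions. IC50 obtained by fitting a dose-response curve.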

The subject of assay [7] is Bacteria. The assay can be described thus: Inhibition of 15N-Labeled beta lactamase TEM-1 G1u104Lys/Gly238Ser double mutant (unknown origin) over expressed in Escherichia coli BL21(DE3) cells assessed as residual activity at 1 mM by CENTA relative to control. An outline of the steps: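 TEM-15 produced in E. coli, purified to >83% by SDS-PAGE, used at 56 nM. Inhibitor screened at 1 mM against hydrolysis of the chromogenic substrate CENTA (300 μM). Activity expressed relative to the positive control without inhibitor, as mean ± standard deviation of at least three replicates.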

`O=C(O)CN1C(=O)[C@H](Cc2ccc(Br)cc2)N(Cc2ccc([N+](=O)[O-])cc2)S1(=O)=O`: the Activity in assay [1] was 100%.
Regarding `COc1ccc(CN2[C@@H](Cc3ccc(Br)cc3)C(=O)N(CC(=O)O)S2(=O)=O)cc1`, the Activity in assay [1] turned out to be 92%.
Still for that read-out and setting: to `COc1ccc(CN2[C@@H](Cc3ccc(F)cc3)C(=O)N(CC(=O)O)S2(=O)=O)cc1` belongs 124%.
The Ki is the dissociation constant of the complex between target and ligand, obtained from inhibition or displacement. The low end stands for a stronger hold on the target, the high end for a looser hold on the target. Broadly, the IC50 is the concentration at which inhibition is half-maximal. High values mean lower potency, low ones higher potency. Regarding `O=C(O)CN1C(=O)[C@H](Cc2ccc(Br)cc2)N(Cc2ccc(Br)cc2)S1(=O)=O`, the Ki was 32 µM in assay [2], 268 µM in assay [3] and 300 µM in assay [5]. Further, the results for the Activity in assay [1] and in assay [7] were 10% and 0%, respectively. Further, the IC50 in assay [4] was determined as 300 µM; in assay [6], 130 µM.
Turning to `O=C(O)CN1C(=O)[C@H](Cc2ccc(F)cc2)N(Cc2ccc(Br)cc2)S1(=O)=O`, the inhibitory constant (Ki) in assay [2] was found to be 55 µM; in assay [3] it was 455 µM; in assay [5], 510 µM. The figures for the Activity in assay [1] and in assay [7] were 34% and 53%, respectively. Besides, the IC50 in assay [4] worked out at 510 µM.
As for `O=C(O)CN1C(=O)[C@H](Cc2ccc(F)cc2)N(Cc2ccc([N+](=O)[O-])cc2)S1(=O)=O`, the Activity in assay [1] amounted to 101%.

The values are drawn from ChEMBL document CHEMBL4715891, “Development of sulfahydantoin derivatives as β-lactamase inhibitors” (Bioorg Med Chem Lett, 2021).
